What was measured:
[1] = target: Aldo-keto reductase family 1 member B1 (Rattus norvegicus, UniProt P07943); experiment: Inhibition of Wistar rat eye lens aldose reductase-2 using D-L glyceraldehyde as substrate assessed as oxidation of NADPH preincubated for 10 mins followed by substrate addition measured for 4 mins by spectrophotometric analysis
[2] = test system: Aldehyde reductase AKR1A1 (Rattus norvegicus); experiment: Inhibition of Wistar rat kidney aldehyde reductase-1 using D-glucuronate as substrate assessed as oxidation of NADPH at 10 uM preincubated for 10 mins followed by substrate addition measured for 4 mins by spectrophotometric analysis relative to control
[3] = target: Aldo-keto reductase family 1 member B1 (Rattus norvegicus) (UniProt P07943); experiment: Inhibition of Wistar rat eye lens aldose reductase-2 using D-L glyceraldehyde as substrate assessed as oxidation of NADPH at 10 uM preincubated for 10 mins followed by substrate addition measured for 4 mins by spectrophotometric analysis relative to control
Summary of the method: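 ALR2 was taken from Wistar rat lens homogenate. It was fractionated with ammonium sulfate (40% and 50% supernatants, then a 75% cut), dissolved in 0.05 M NaCl, dialyzed and stored at −20 °C. The 1 mL assay ran at 30 °C with 0.10 mM NADPH solution, 0.1 M sodium phosphate pH 6.2 and D,L-glyceraldehyde substrate. Compounds were in DMSO diluted with water, 10^-5 M final, with a substrate-free blank rate subtracted.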

| Compound | IC50 [1] | inhibition [2] | inhibition [3] |
| --- | --- | --- | --- |
| O=C(O)Cn1c(=O)c(Nc2ccc(F)cc2F)nc2cc([N+](=O)[O-])ccc21 | 0.283 µM | 41% | – |
| COc1ccc(N2CCN(c3nc4ccccc4n(CC(=O)O)c3=O)CC2)cc1 | 7.53 µM | 48% | – |
| O=C(O)Cn1c(=O)c(CCc2ccc(F)cc2)nc2ccccc21 | 1.14 µM | 40% | – |
| CC(C)(C)NC(=O)/C=C/c1nc2ccccc2n(CC(=O)O)c1=O | 1.86 µM | 25% | – |
| O=C(O)Cn1c(=O)c(/C=C/c2ccc(F)cc2)nc2ccccc21 | 1.43 µM | 47% | – |
| O=c1c(N2CCN(c3cnccn3)CC2)nc2ccccc2n1Cc1ccc([N+](=O)[O-])cc1 | – | – | 24% |
| O=c1c(/C=C/c2ccccc2)nc2ccccc2n1Cc1ccc([N+](=O)[O-])cc1 | – | – | 30% |
| O=C(O)Cn1c(=O)c(CCc2ccccc2)nc2ccccc21 | 0.143 µM | 22% | – |
| COc1ccc(N2CCN(c3nc4ccccc4n(Cc4ccc([N+](=O)[O-])cc4)c3=O)CC2)cc1 | – | – | 26% |
| O=c1c(N2CCN(c3cccc(C(F)(F)F)c3)CC2)nc2ccccc2n1Cc1ccc([N+](=O)[O-])cc1 | – | – | 42.9% |
| O=c1c(N2CCN(CCN3CCOCC3)CC2)nc2ccccc2n1Cc1ccc([N+](=O)[O-])cc1 | – | – | 23% |
| O=C(O)Cn1c(=O)c(/C=C/c2ccc(F)cc2)nc2cc([N+](=O)[O-])ccc21 | 0.362 µM | 25% | – |
| O=C(O)Cn1c(=O)c(/C=C/c2ccccc2)nc2ccc(Cl)cc21 | 3.88 µM | 35% | – |
| O=c1c(/C=C/c2ccc(F)cc2)nc2ccccc2n1Cc1ccc([N+](=O)[O-])cc1 | – | – | 24% |
| O=C(O)Cn1c(=O)c(/C=C/c2ccccc2)nc2ccccc21 | 0.82 µM | 32% | – |
| O=c1c(-c2csc3ccccc23)nc2ccccc2n1Cc1ccc([N+](=O)[O-])cc1 | – | – | 32% |
| O=C(O)Cn1c(=O)c(/C=C/c2ccc(F)cc2)nc2cc(Cl)ccc21 | 0.66 µM | 25% | – |
| CC(C)(C)NC(=O)/C=C/c1nc2ccccc2n(Cc2ccc([N+](=O)[O-])cc2)c1=O | – | – | 36.2% |

Source: ChEMBL document CHEMBL3259520, “Structure-activity relationships studies of quinoxalinone derivatives as aldose reductase inhibitors” (Eur J Med Chem, 2014)
